# Screening data (PubChem BioAssay)
# L929 necroptosis – L929 zVAD cell death inhibition | L929 zVAD necroptosis rescue, ATP luminescence, 24 h; with zVAD 60 µM | viability rescue, % at 10 µM | 0.38% of 220,000 active;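 active = activation, scaled between plate controls, above about 75%, limit read from the data; inactive = activation under that limit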;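 also: 0% = zVAD with DMSO and 100% = DMSO alone without zVAD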
# TNF necrop inh – inhibitors of TNF-alpha induced necroptosis in Jurkat FADD-/- cells; Jurkat FADD-/- TNF necroptosis rescue, ATP luminescence, 24 h; 0 = TNF only, 100 = no-TNF cells; activation (protection from cell death), % at 10 µM; 0.068% of 220,000 active;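 active = activation, meaning protection from cell death, of at least 50% relative to plate controls; inactive = activation below 50%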;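 also: necroptosis triggered by 40 ng/mL TNF-alpha added together with compound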
# MDM2 E3 inh – inhibitors of human Mdm2 E3 ubiquitin ligase | Q00987 | cell-based MDM2 ubiquitination luciferase reporter, 2 h; 0 = plate control, 100 = twice control, blank-subtracted | signal enhancement, % at 5 µM | 0.11% of 210,000 active | AID 1230;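 active = signal enhancement of 30% or more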;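 also: luminescence tracks abundance of the self-degrading MDM2-luciferase fusion protein; higher signal means inhibition of MDM2 E3 ligase activity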
# Target sequence (Q00987 whole entry, looked up, the tested form may be a part): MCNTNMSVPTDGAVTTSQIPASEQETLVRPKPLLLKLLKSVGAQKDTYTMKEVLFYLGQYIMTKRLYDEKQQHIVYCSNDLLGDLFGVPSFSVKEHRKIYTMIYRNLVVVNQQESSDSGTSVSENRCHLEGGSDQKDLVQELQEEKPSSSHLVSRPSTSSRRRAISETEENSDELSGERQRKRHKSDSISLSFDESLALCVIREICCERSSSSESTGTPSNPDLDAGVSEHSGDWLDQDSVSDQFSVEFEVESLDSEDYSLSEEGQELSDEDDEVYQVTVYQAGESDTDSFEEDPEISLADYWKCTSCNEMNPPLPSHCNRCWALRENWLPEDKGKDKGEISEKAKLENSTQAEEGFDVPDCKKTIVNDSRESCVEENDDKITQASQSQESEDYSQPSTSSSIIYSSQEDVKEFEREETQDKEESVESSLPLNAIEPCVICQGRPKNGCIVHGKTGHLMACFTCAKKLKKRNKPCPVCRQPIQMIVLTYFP
#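 system = mammalian cells stably expressing self-ubiquitinating, self-degrading MDM2 E3–luciferase fusion | quantity = 2000 cells per well seeded | incubation = 4 h cell settling then 2 h compound exposure, 37 °C | signal = SteadyLite luminescence, 15 min reagent step | benchmarks = plate control and blank wells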
# E-sel TNF inh – blocks E-selectin expression induced by TNF alpha; HUVEC TNFa-induced E-selectin immunofluorescence, high content; inhibition, % at 2 µM; 0.71% of 120,000 active;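 active = inhibition above the batch mean plus 3 SD, and confirmed as a hit on visual image review, cut at about 43% in these data; inconclusive = passes the inhibition cutoff but fails visual image review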;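 also: 0% = TNF-stimulated DMSO wells and 100% = unstimulated control wells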
# HSV augment – HSV replication enhancement; maximum fold increase; AID 1956; HSV replication augmentation in cells, fold increase; 0.005% of 220,000 active; in the data active = maximum fold increase above about 1.5; inconclusive = no clear call, values can overlap the other calls; tested in PC3 cells
# zVAD necrop conf – confirmed blocker of zVAD induced death in L929 cells. 16% of 760 active. L929 zVAD-induced necroptosis rescue, ATP luminescence, 24 h. activation (protection from necroptosis), % at 10 µM. shares compounds with L929 necroptosis;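 active = mean protection from necroptosis of at least 50% over duplicate tests; inactive = mean protection below 50%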;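 also: 0% = cells with zVAD alone and 100% = vehicle cells without zVAD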
# The depositor's hits bear a star; i = inactive; u = inconclusive; x = no result shown. Most compounds without a hit are left out; they make up all but 0.89% or so of the library.
SMILES,L929 necroptosis,TNF necrop inh,MDM2 E3 inh,E-sel TNF inh,HSV augment,zVAD necrop conf
CC(C)(C)OC(=O)N1CCC2(CC1)Oc1ccc(F)cc1C(=O)C21CC(c2ccccc2)=NO1 (configuration not stated),x,x,x,x,i,x
Cc1c(C(=O)Nc2ccncc2)oc2ccccc12,0,-3,-5,31,i,x
COc1cc(NC(=S)Nc2ccccn2)c(OC)cc1Cl,79*,1,1,x,i,7
CCn1c(=NC(=O)c2ccc(S(=O)(=O)N3CCOCC3)cc2)sc2cccc(OC)c21,77*,-10,-3,x,i,8
Cc1c(Cl)c(C(=O)NNC(=S)NCc2ccco2)nn1C,0,-1,-9,0,i,x
Cc1cccc(OCCCC(=O)Nc2nccs2)c1,89*,9,x,x,i,3
COc1cccc(NC(=O)NC(C)C2CC3CCC2C3)c1 (configuration not stated),75*,1,-12,x,i,30
Cc1[nH]c2ccccc2c1/C=N/Nc1ccccn1,79*,35,-12,-6,i,85*
COc1ccc(CC(NC(C)=O)C(=O)NC2CCN(c3nnnn3-c3ccccc3)CC2)cc1OC (configuration not stated),1,0,-13,-20,i,x
CNC(=S)N=Nc1c(O)[nH]c2ccccc12,0,-2,-10,x,i,x
O=c1[nH][nH]c2ccccc2c1=O,0,-1,-10,x,i,x
O=C(CCc1ccc(S(=O)(=O)N2CCOCC2)cc1)Nc1ccc2c(c1)OCCO2,0,1,-19,x,i,x
CC(C)Nc1nnc(SCC(=O)Nc2ccc3c(c2)C(=O)c2ccccc2C3=O)s1,81*,2,-11,x,i,45
CSc1nn(-c2ccc(C(=O)OC(C(=O)NC(N)=O)C(C)C)cc2)c(=S)s1 (configuration not stated),10,0,1,x,i,x
CCCC[C@H]1C2=C3[C@@H](CC(C(=O)OC)=C[C@@H](C(=O)OC)[C@H]3C(C)(C)C2=O)n2c(=O)n(-c3ccccc3)c(=O)n21,x,x,x,x,i,x
Cc1cnc(NC(=O)c2ccc(OCC3CCCO3)cc2)s1 (configuration not stated),75*,38,-62,-23,i,75*
O=Nc1c2ccc[nH]c-2c2ccc([N+](=O)[O-])cc12,75*,1,-17,x,i,0
Cc1nc2ccccc2nc(=O)c1NNc1ccccc1,76*,5,x,x,i,3
c1ccc(-n2cnc3cc(NCc4ccncc4)ccc32)cc1,83*,1,-26,0,i,58*
O=C(Nc1ncc2c(n1)-c1ccccc1CC2)C1CC1,76*,-4,-14,x,i,2
S=C(NCCCN1CCOCC1)Nc1ccc(Cl)c(Cl)c1,1,4,x,x,i,x
CC(=O)Nc1nc2ccc(Br)cc2s1,80*,-4,4,-12,x,35
Cn1c(=O)oc2cc(S(=O)(=O)N3CCc4ccccc43)ccc21,1,-12,-15,x,i,x
COCCNc1nc(-c2cc(C(=O)Nc3ccccc3)on2)cc(C(C)C)n1,x,x,x,x,i,x
C/C(CC(=O)Nc1ccc([N+](=O)[O-])cc1)=N/NC(=O)C1CC12CCC2 (configuration not stated),0,1,-11,x,i,x
SMILES,L929 necroptosis,TNF necrop inh,MDM2 E3 inh,E-sel TNF inh,HSV augment,zVAD necrop conf
S=C(NCCc1ccc(Cl)cc1)NC1CC1,92*,0,5,x,i,6
O=C1c2ccccc2C(O)N1CCN1CCOCC1 (configuration not stated),0,1,0,x,i,x
CC(=O)c1ccc2noc(-c3ccccc3)c2c1,76*,1,2,x,i,2
C(=N\Nc1nc2ccccc2s1)/c1cccs1,82*,10,-12,-2,i,10
CCCN(CCC)CCCNC(=O)c1cc2c(=O)n(C)c3ccccc3c2n1C,79*,3,-18,15,i,36
Cc1ccc(C)c(SCC(=O)OC/C(O)=C(\C#N)c2nc3ccccc3[nH]2)c1,78*,-2,-14,-7,i,29
CCOC(=O)C(=Cc1c[nH]c2ccc(S(=O)(=O)N(C)C)cc12)C(=O)OCC,2,-2,-4,x,i,x
CC(=O)c1c(C)[nH]c(C(=O)OCc2ccccc2)c1C,71,0,-13,x,i,x
N#CC(C#N)=C1C(=O)N(CCN2CCCCC2)c2ccccc21,90*,-28,0,x,i,35
Cc1nn(-c2ccccc2)c(C)c1/C=N/NC(=O)c1cnccn1,1,-2,3,x,i,x
COc1cc(NC(=O)c2ccccn2)cc(OC)c1OC,0,0,-10,x,i,x
CCN(CC)S(=O)(=O)c1ccc2nc(CCl)[nH]c2c1,1,1,-4,x,i,x
CC(C)(C)c1ccc(-c2nc(C#N)c(NCc3cccnc3)o2)cc1,78*,2,-10,18,i,10
CCc1ccc2c(c1)C(=O)C(=O)N2CC(=O)Nc1ccc(NC(=O)c2ccccn2)cc1,78*,-2,-3,x,i,24
O=C(COC(=O)c1cccc(O)c1)Nc1ccc(OC(F)F)cc1,1,0,-3,x,i,x
Cc1ccc(Nc2nnc(-c3ccc(N4CCOCC4)c([N+](=O)[O-])c3)c3ccccc23)cc1,73,0,3,x,i,x
CCc1cccc2c(C(=O)COC(=O)c3ccc(O)cc3)c[nH]c12,77*,7,1,x,i,74*
Cn1c(N)c(C(=O)N/N=C/c2ccccc2)sc1=S,75*,5,-4,x,i,76*
Cc1cc(NC(=O)COC(=O)C2COc3ccccc3O2)no1 (configuration not stated),0,-1,-3,-1,i,x
N/C(=N\OC(=O)COc1ccc(Cl)cc1Cl)c1ccncc1,6,0,-1,x,i,x
C=CCOc1ccc(/C=C/C(C)=N\O)cc1,79*,1,-20,-1,i,10
CCCCN(CC)CCNC(=O)c1cc2c(=O)n(C)c3ccccc3c2n1C,75,4,-17,-5,i,x
Cc1ccc(C(=O)Nc2cccc(C(F)(F)F)c2)cc1Nc1cnccn1,82*,0,14,x,i,70*
C/C(=N/NC(=O)c1ccccc1)c1ccc(NC(=O)C(F)(F)F)cc1,4,1,0,x,i,x
CN(C)CCNC(=O)c1cc2c(=O)n(C)c3ccccc3c2n1C,59,3,-15,5,i,x
CCN(CC)CCCNC(=O)CC1Sc2ccccc2NC1=O (configuration not stated),0,-1,12,15,i,x
C/C(=N\NC(=O)c1ccc(NS(=O)(=O)c2cccs2)cc1)c1ccc(C(C)(C)C)cc1,82*,7,-7,-16,i,6
